Results taken from ChEMBL document CHEMBL3352788, “Characterization of selective exosite-binding inhibitors of matrix metalloproteinase 13 that prevent articular cartilage degradation in vitro” (J Med Chem, 2014).

Tests used:
Cytochrome P450 2B6 = target: T1, Cytochrome P450 2B6 (Homo sapiens, UniProt P20813); assay: Inhibition of CYP2B6 (unknown origin) using bupropion substrate; format: ADME
T1 sequence (P20813 whole entry): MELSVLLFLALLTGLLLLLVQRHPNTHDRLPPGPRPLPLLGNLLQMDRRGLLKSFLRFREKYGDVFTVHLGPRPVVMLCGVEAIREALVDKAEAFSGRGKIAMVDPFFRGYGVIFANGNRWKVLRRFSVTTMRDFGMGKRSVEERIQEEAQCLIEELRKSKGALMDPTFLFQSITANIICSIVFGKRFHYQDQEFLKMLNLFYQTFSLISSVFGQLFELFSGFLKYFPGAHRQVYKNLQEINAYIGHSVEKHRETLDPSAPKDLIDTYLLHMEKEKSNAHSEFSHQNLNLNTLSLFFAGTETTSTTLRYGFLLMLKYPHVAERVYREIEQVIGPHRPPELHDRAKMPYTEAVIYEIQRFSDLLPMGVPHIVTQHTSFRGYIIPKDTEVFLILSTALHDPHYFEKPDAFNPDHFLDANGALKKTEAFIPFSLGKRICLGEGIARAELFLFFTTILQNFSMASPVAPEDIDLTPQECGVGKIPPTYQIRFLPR
How it was run: (§1)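 Human liver microsomes with probe substrate and an NADPH-regenerating system in 0.1 M potassium phosphate pH 7.4 at 37 °C, run in duplicate. Inhibitor at 0–20 μM (0–2.5 μM for one compound), eight concentrations. Reactions were stopped with acetonitrile/formic acid containing isotope-labelled internal standard, and metabolite area ratios were compared with and without inhibitor. IC50 was taken by linear interpolation between bracketing concentrations.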

Cytochrome P450 2C8 = target: T2, Cytochrome P450 2C8 (Homo sapiens, UniProt P10632); assay: Inhibition of CYP2C8 (unknown origin) using amodiaquine substrate; format: ADME; how it was run: as §1
T2 sequence (P10632 whole entry): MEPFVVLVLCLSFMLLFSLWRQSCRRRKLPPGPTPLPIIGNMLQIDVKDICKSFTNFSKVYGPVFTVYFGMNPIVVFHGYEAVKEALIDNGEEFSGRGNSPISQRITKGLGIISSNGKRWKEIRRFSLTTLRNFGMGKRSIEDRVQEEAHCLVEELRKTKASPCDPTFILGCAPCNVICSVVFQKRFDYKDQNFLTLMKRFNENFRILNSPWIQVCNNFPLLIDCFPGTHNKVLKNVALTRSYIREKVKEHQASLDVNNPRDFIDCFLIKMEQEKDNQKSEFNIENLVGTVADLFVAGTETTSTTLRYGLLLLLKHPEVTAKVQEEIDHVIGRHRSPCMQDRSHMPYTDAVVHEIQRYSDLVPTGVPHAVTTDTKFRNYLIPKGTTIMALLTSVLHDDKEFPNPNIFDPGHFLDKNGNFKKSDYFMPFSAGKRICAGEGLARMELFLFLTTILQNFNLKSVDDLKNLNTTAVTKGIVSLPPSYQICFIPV

Cytochrome P450 2C19 = Cytochrome P450 2C19 (Homo sapiens, UniProt P33261); assay: Inhibition of CYP2C19 (unknown origin) using (S)-mephentoin substrate; format: ADME; how it was run: as §1
[1] = target: 72 kDa type IV collagenase (Homo sapiens) (UniProt P08253); assay: Inhibition of recombinant human MMP-2 using GRIGFL substrate up to 20 uM
How it was run: (§2)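 Outsourced microfluidic protease panel. Compound was preincubated with each protease for 30 min at 25 °C, then peptide substrate was added for 3 h at 25 °C and quenched with SDS/EDTA/iodoacetate. Substrate-to-product conversion was measured on LabChip. Compounds were tested singly in a 12-point 3-fold dilution series, top 20 μM (5 μM for two reference compounds).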

[2] = target: Angiotensin-converting enzyme (Homo sapiens) (UniProt P12821); assay: Inhibition of recombinant human ACE using RPFNYLAK substrate up to 20 uM; how it was run: as §2
Caspase-1 (Homo sapiens) = target: T3, Caspase-1 (Homo sapiens) (UniProt P29466); assay: Inhibition of recombinant human caspase 1 using WEHDGPKR substrate at up to 20 uM after 3 hrs; how it was run: as §2
T3 sequence (whole entry): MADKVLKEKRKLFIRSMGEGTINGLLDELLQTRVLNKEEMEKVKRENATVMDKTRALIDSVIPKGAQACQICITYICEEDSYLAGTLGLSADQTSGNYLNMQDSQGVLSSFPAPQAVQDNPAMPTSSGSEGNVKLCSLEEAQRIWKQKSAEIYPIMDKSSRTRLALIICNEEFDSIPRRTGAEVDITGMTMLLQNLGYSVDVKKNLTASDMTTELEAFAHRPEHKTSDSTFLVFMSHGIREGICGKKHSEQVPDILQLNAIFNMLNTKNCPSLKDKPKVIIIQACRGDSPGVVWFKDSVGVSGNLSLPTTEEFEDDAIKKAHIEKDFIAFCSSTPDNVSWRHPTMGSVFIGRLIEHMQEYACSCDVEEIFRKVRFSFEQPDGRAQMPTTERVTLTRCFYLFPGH

Caspase-7 (Homo sapiens) = target: T4, Caspase-7 (Homo sapiens) (UniProt P55210); assay: Inhibition of recombinant human caspase 7 using DEVDAA substrate at up to 20 uM after 3 hrs; how it was run: as §2
T4 sequence (whole entry): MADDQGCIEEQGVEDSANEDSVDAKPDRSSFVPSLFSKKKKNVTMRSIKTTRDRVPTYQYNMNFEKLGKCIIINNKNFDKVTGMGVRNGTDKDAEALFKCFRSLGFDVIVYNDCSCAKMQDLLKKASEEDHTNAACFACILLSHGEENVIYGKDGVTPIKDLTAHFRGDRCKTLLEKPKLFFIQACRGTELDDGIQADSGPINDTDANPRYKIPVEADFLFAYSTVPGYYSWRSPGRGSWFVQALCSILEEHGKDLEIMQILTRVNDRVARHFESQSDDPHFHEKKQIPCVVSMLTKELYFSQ

[3] = target: Cathepsin S (Homo sapiens) (UniProt P25774); assay: Inhibition of recombinant human cathepsin S using RTLTAK substrate at up to 20 uM after 3 hrs
How it was run: (§3)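 Each protease was preincubated 30 min at 25 °C with compound in its assay buffer. Peptide substrate was then added and the reaction ran 3 h at 25 °C before quenching with SDS/EDTA/iodoacetate. Substrate-to-product conversion (%) was read by microfluidic electrophoresis. Compounds were tested in singlicate as 12-point 3-fold dilutions from 20 μM to 0.1 nM. IC50 was taken as the concentration giving 50% of no-compound control activity.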

[4] = target: Prothrombin (Homo sapiens) (UniProt P00734); assay: Inhibition of recombinant human thrombin using PRTLT substrate at up to 20 uM after 3 hrs; how it was run: as §3

Sequence of Cytochrome P450 2C19 (P33261 whole entry): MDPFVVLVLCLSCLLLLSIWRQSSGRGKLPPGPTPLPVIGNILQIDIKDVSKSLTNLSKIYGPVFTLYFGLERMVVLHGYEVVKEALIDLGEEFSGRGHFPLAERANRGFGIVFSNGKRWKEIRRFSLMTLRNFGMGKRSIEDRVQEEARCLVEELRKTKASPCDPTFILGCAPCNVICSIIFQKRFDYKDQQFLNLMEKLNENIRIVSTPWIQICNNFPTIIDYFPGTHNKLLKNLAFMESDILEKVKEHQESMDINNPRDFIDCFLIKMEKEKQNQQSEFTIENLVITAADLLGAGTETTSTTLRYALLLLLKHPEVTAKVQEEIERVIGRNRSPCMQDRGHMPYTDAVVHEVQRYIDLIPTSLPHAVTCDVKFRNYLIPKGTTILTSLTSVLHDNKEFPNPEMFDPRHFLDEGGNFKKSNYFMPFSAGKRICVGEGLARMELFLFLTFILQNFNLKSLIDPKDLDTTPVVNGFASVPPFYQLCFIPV
Sequence of Cathepsin S (Homo sapiens) (P25774 115-331 limits assumed): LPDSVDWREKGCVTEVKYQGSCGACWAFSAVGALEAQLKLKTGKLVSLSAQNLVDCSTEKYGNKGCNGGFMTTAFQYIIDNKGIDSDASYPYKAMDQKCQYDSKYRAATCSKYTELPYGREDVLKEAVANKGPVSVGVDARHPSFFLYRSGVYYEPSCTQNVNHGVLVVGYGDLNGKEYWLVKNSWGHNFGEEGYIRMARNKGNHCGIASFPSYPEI
Sequence of Angiotensin-converting enzyme (Homo sapiens) (P12821 whole entry): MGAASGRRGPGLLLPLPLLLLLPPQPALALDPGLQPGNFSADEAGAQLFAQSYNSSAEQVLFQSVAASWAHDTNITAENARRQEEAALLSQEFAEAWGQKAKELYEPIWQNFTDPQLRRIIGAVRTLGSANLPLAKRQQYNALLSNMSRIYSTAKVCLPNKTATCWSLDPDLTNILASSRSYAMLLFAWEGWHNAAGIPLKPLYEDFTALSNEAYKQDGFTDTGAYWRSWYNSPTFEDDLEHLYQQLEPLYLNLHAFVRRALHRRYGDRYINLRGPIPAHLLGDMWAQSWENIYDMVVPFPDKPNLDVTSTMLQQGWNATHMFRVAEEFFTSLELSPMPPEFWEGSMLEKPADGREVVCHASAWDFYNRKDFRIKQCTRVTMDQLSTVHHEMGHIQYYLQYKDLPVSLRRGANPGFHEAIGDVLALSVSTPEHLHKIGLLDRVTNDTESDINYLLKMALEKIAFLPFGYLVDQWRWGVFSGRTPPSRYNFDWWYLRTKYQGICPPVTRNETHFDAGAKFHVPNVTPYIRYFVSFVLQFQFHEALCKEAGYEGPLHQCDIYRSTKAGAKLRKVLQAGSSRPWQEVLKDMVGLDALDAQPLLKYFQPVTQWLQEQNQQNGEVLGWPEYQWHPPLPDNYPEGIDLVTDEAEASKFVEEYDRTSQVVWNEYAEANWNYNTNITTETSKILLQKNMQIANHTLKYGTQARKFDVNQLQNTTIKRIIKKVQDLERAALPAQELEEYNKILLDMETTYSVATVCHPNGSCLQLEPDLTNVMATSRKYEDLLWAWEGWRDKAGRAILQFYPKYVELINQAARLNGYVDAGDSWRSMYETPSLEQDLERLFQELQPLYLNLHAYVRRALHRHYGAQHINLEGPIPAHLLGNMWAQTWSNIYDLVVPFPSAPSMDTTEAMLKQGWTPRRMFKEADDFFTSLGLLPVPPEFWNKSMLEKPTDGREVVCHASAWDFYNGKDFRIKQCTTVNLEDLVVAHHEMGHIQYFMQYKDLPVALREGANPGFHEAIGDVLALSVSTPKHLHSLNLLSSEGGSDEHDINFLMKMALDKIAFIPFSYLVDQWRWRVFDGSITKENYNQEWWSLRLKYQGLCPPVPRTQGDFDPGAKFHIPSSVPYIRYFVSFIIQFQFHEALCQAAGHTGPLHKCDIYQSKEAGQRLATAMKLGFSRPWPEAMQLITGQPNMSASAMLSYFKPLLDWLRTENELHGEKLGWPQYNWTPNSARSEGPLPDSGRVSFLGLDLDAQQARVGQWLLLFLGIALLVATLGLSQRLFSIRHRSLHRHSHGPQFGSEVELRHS
Sequence of 72 kDa type IV collagenase (Homo sapiens) (P08253 110-660 limits assumed): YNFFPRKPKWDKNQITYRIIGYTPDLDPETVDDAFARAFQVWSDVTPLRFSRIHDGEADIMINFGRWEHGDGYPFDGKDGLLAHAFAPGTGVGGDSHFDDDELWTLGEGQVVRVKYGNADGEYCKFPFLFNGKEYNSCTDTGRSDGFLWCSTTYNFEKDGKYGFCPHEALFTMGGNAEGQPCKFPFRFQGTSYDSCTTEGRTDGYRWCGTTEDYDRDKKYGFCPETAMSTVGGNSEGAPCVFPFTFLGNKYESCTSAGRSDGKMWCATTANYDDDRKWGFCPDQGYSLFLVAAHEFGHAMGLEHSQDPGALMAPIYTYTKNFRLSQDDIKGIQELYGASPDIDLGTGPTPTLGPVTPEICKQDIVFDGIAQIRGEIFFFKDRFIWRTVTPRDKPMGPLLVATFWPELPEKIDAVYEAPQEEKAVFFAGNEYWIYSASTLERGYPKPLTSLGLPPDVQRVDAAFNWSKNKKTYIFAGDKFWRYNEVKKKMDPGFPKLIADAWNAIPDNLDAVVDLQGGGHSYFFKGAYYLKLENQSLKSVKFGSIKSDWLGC

Structure (SMILES)	IC50 (Cytochrome P450 2B6)	IC50 (Cytochrome P450 2C8)	IC50 (Cytochrome P450 2C19)	inhibition [1]	inhibition [2]	inhibition (Caspase-1 (Homo sapiens))	inhibition (Caspase-7 (Homo sapiens))	inhibition [3]	inhibition [4]
Cc1cc(CNC(=O)c2cc(C(=O)NCc3ccc(F)c(C)c3)ncn2)ccc1F	> 20 µM	> 20 µM	> 20 µM	–	–	–	–	–	–
Oc1nc(SCc2ccc(Cl)cc2)nc2c1CCC2	> 20 µM	> 20 µM	6.5 µM	> 10%	> 10%	< 10%	< 10%	< 10%	< 10%
COC(=O)c1ccc(CSc2nc3c(c(=O)[nH]2)CCC3)cc1	> 20 µM	> 20 µM	> 20 µM	> 10%	> 10%	< 10%	< 10%	< 10%	< 10%
Cn1c(=O)n(Cc2ccc(C(=O)O)cc2)c(=O)c2cc(C#CCc3ccccc3)ccc21	> 2.5 µM	> 2.5 µM	> 2.5 µM	–	–	–	–	–	–
Cc1ccc(CSc2nc(O)c3c(n2)CCC3)cc1	–	–	–	> 10%	> 10%	< 10%	< 10%	< 10%	< 10%
